Test results: paper PMC6281781 (Structure (London, England : 1993), 2018)

Key:
[1] = biological target: chicken PACSIN1 SH3 domain (chicken); assay: NMR titration
[2] = biological target: chicken PACSIN3 SH3 domain (chicken); assay: NMR titration
PACSIN3 SH3 domain = assay: NMR 1H,15N-HSQC chemical shift titration with PACSIN3 SH3 domain; assay type: binding, chicken; conditions: for affinity for PACSIN3 SH3 domain relative to wildtype (in words): mutations in the TRPV4-PRR, interaction not fully abolished, Fig. S6, Table S1
Procedure, shortened: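 Chicken PACSIN3 SH3 domain (N-terminal His6) was 15N-labelled in E. coli minimal medium and purified by NiNTA then Superdex75 SEC. It was held at 250 μM in 10 mM Tris pH7, 100 mM NaCl and titrated from concentrated stocks with peptide (wildtype, AAWAA, P128A or P128A/P129L) and/or lipid, with the second ligand added sequentially. HSQC shifts were fitted for KD.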

Kd [2] [µM] | Compound | affinity for PACSIN3 SH3 domain relative to wildtype (in words) (PACSIN3 SH3 domain) | further results
68.6 | chicken TRPV4 proline rich region peptide (PRR, residues 121-134), native sequence (from UniProt A0A1D5PXA5 121-134) |  | Kd [1]: 51.6 µM
 | P128A: TRPV4 N-terminal peptide with single P128A mutation in the PRR (ENKRWRRRVVEKPVAGTKGPAPNAPPILKV; left off: His6-SUMO, N-terminal, cleaved) | weakened | 
 | P128A/P129L: TRPV4 N-terminal peptide with double mutation P128A/P129L in the PRR (ENKRWRRRVVEKPVAGTKGPAPNALPILKV; left off: His6-SUMO, N-terminal, cleaved) | weakened | 
 | CCCCCCCC(=O)OC[C@H](COP(=O)(O)O[C@@H]1[C@H](O)[C@H](O)[C@@H](OP(=O)(O)O)[C@H](OP(=O)(O)O)[C@H]1O)OC(=O)CCCCCCC [PIP2, diC8-PI(4,5)P2, reference compound] |  | interaction with PACSIN3 SH3 domain (in words) (PACSIN3 SH3 domain; PIP2 added to isolated 15N-PACSIN3 SH3, no chemical shift changes in 1H,15N-HSQC): does not interact
74.2 | chicken TRPV4 PIP2 binding domain plus proline rich region peptide (PBD-PRR, residues 105-134) (from UniProt A0A1D5PXA5 105-134) |  | 
